Source: PubChem BioAssay
Compounds with a hit are over-represented: about 1.9% of the library has one in this group of screens.
VIM-2 inh = inhibitors of Pseudomonas aeruginosa VIM-2 metallo-beta-lactamase | purified VIM-2, nitrocefin hydrolysis, epi-absorbance fluorescence | inhibition, % at 5.6 µM | AID 1527 | 290,000 tested, 0.89% active;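 active means inhibition above the mean of all tested compounds plus 3 SD, cutoff set per screening run, cut at about 7.5% in these data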;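 further: red hydrolysis product quenches plate fluorescence so inhibitors raise well fluorescence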
Fh CTSL1 inh = counter-screen for PFM18AAP inhibitors: inhibitors of F. hepatica cathepsin L1. recombinant F. hepatica cathepsin L1, Z-Leu-Arg-MCA fluorescence. inhibition, % at 5.96 µM. 300,000 tested, 0.49% active. AID 1906;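 active means inhibition above the mean of all tested compounds plus 3 SD, set per screening campaign, cut at about 17% in these data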
pCIP destab = p/CIP protein destabilization | decrease of EGFP signal, % at 10 µM | 290,000 tested, 0.01% active | F442A p/CIP-EGFP cells, EGFP fluorescence, 16 h;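 active means EGFP signal decrease of at least 30% at 10 µM or well 3 SD below plate mean, unless failing retest; inactive means the rest, including hits failing retest or dose response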
Target sequence (Q05BA5 1-1403): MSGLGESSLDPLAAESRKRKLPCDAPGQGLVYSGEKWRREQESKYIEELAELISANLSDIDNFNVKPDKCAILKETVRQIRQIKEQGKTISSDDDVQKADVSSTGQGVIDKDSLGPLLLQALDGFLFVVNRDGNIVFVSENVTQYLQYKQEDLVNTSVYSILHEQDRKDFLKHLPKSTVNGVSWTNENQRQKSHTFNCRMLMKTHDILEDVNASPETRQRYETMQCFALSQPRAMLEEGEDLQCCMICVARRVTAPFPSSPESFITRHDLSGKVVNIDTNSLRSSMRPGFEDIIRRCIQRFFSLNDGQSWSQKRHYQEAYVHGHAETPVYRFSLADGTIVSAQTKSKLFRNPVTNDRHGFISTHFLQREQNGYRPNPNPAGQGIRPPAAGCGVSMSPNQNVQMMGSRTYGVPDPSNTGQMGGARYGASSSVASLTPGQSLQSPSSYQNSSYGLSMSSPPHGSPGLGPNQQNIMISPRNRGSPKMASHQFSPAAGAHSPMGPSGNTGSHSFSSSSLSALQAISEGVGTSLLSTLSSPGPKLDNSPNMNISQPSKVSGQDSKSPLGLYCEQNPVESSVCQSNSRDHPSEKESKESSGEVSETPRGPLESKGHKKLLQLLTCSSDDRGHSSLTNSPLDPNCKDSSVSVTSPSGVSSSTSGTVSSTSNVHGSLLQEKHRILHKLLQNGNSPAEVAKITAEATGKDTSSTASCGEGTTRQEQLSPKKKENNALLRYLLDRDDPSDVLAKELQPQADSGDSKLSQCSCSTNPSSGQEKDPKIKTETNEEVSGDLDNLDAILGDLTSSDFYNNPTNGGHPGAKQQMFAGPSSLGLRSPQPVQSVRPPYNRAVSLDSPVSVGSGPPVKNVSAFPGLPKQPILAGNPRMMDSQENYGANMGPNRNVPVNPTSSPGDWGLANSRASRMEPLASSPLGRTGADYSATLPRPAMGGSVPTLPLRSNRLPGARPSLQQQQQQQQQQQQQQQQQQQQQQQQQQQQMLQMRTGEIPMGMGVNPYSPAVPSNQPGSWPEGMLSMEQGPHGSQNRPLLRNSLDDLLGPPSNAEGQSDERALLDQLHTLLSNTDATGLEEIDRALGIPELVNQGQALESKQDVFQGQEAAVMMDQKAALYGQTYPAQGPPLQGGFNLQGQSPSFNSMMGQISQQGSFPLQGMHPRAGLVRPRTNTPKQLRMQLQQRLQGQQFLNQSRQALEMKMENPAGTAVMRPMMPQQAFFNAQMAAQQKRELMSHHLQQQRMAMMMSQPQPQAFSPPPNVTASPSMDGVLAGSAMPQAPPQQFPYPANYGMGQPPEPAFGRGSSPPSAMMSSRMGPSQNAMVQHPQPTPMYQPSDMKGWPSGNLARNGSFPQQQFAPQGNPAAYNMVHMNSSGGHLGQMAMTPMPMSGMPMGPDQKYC
T cell HTS = T cell immune modulation candidate. 2C CD8+ T cell-vesicle binding, flow cytometry; active compounds read low. response (vesicle binding), % at 7 µM. 330,000 tested, 0.068% active;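 active means response, share of CD8 T cells binding vesicles, and their 90th percentile fluorescence all below set limits, cut at about 80% in these data, passing the limit was not always enough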;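 further: values below 100% mean blocked vesicle binding to the CD8+ T cells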
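material = purified 2C TCR transgenic mouse naive CD8+ T cells | controls = Unloaded micro-vesicles (low), QL9 vesicles with 0.7% DMSO (high) | detection = cytometric PE anti-B7-1 and Alexa647 anti-CD8 signals after 1% paraformaldehyde fixation | incubation = binding step 1.5 h, 37 °C, antibody labelling 20 min, ice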
IMP-1 inh-1 = inhibitors of Pseudomonas aeruginosa IMP-1 metallo-beta-lactamase; inhibition, % at 5.6 µM; purified IMP-1, nitrocefin hydrolysis, epi-absorbance fluorescence; 290,000 tested, 0.45% active;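 active means inhibition above the mean plus 3 SD of all compounds in the same screening run, cut at about 4.5% in these data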
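Test system: recombinant IMP-1 enzyme, purified / Medium: HEPES buffer pH 7.1 with ZnSO4 and Brij 35 / Doses: single dose, 5.6 µM / Times: 25 °C, 15 min preincubation, 25 min reaction / Detection: Epi-absorbance via hydrolysed-nitrocefin quenching of white-plate fluorescence, 480/530 nm, EDTA stop / Evaluation: percent inhibition from optical density relative to buffer-blank wells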
UBC9 SUMO inh = inhibitors of human SUMOylation (UBC9). AID 2006. inhibition, % at 35 µM. HTRF SUMOylation assay, SAE1/SAE2 + UBC9, in vitro. 290,000 tested, 0.36% active; in the data active means inhibition above about 50%, passing the limit was not always enough
IMP-1 inh-2 = IMP-1 inhibition, counter-screen for VIM-2 inhibitors | shares compounds with VIM-2 inh | purified IMP-1, nitrocefin hydrolysis, epi-absorbance fluorescence | inhibition, % at 5.6 µM | 1,300 tested, under 10 active; call rule not given here
VIM-2 FRET ctr = inhibits VIM-2 in FRET assay to exclude epi-absorbance artifacts | shares compounds with VIM-2 inh | purified VIM-2, CCF2 FRET substrate hydrolysis | inhibition, % at 5.6 µM | 1,300 tested, 23% active | AID 1857;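 active means inhibition above the mean of all tested compounds plus 3 SD, cut at about 19% in these data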
TEM-1 inh = TEM-1 inhibition, counter-screen for VIM-2 inhibitors | shares compounds with VIM-2 inh | Purified TEM-1, nitrocefin hydrolysis, epi-absorbance fluorescence | inhibition, % at 5.6 µM | 1,300 tested, 3% active | AID 1866;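 active means inhibition above that campaign's mean inhibition plus 3 SD, cut at about 0.46% in these data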
VIM-2 confirm 2 = confirmation of P. aeruginosa VIM-2 metallo-beta-lactamase inhibitors | shares compounds with VIM-2 inh | purified VIM-2, nitrocefin hydrolysis, epi-absorbance | inhibition, % at 5.6 µM | 1,300 tested, 96% active;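 active means inhibition of the VIM-2 beta-lactamase enzyme above about 11% from the earlier first-round screen, limit read from the data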
Hits are given with their value; – = inactive; ? = inconclusive; · = no result shown.

SMILES | VIM-2 inh | Fh CTSL1 inh | pCIP destab | T cell HTS | IMP-1 inh-1 | UBC9 SUMO inh | IMP-1 inh-2 | VIM-2 FRET ctr | TEM-1 inh | VIM-2 confirm 2
Cc1nc2ccc(NC(=O)N3CCSCC3)cc2nc1C | 16 | – | – | – | – | – | – | – | – | –
CSc1ccc(C=NNc2ccc(S(=O)(=O)Nc3ccccc3C(=O)O)cc2[N+](=O)[O-])cc1 | · | · | · | – | · | · | · | · | · | ·
CCCCc1n[nH]c(=S)n1Cc1ccc(C)cc1 | 23 | – | – | – | – | – | – | 37 | – | 26
CCN1CCN(C(=O)CSc2nc3c(c(=O)n(C)c(=O)n3C)n2C)CC1 | 76 | – | – | – | – | – | – | – | – | 85
Cc1ccc(NC(=O)c2cc(-c3ccco3)on2)cc1 | – | – | – | – | – | – | · | · | · | ·
CCCCn1c2ccc(C)cc2c2nnc(SCCN3CCCCC3)nc21 | 22 | · | – | – | – | – | – | – | – | 33
CC(=O)c1cn(CCC(C)C)c(=O)[nH]c1=O | – | – | – | – | – | – | · | · | · | ·
Cc1ccc(C(=O)OCC(=O)NC(C)c2ccccc2)s1 (stereo not given) | · | · | · | – | · | · | · | · | · | ·
CCOC(=O)c1cnc2c(Cl)c(Cl)ccc2c1N1CCN(C)CC1 | 15 | – | – | – | – | – | – | – | – | 24
COc1ccc(C2=Nn3c(nnc3-c3ccncc3)SC2)cc1OC | 64 | – | – | – | – | – | – | – | – | 75
c1ccc(-c2nc(-c3ccccn3)nc(-c3ccccn3)n2)nc1 | 21 | – | – | – | – | – | – | – | – | 45
O=C(c1cncc(Br)c1)N1CCN(c2ccc(N3CCOCC3)nn2)CC1 | – | – | – | – | – | – | · | · | · | ·
COc1ccc(-c2nnc3c4ccccc4c(C)nn23)cc1S(=O)(=O)N1CCN(CCO)CC1 | 27 | – | – | – | – | – | – | – | – | 40
CCc1cc(=O)oc2cc(C)cc(OCC(=O)NCCCN3CCOCC3)c12 | 14 | – | – | – | – | – | – | – | – | 22
O=C(COc1ccc2c(c1)oc(=O)c1ccccc12)NCCN1CCOCC1 | 19 | – | – | – | – | – | – | – | – | 27
CN1CC(=O)N2Cc3[nH]c4ccccc4c3C[C@H]2C1=O | – | – | – | – | – | – | · | · | · | ·
CN(C)c1cccc(C(=O)NNC(=O)CSc2ccccc2)c1 | – | – | – | – | – | – | · | · | · | ·
O=Cc1c(NCc2ccc(F)cc2)c2ccccc2[nH]c1=O | – | – | – | – | – | – | · | · | · | ·
O=C(CN1CCOCC1)n1c2c(c3ccccc31)CCCC2 | 13 | – | – | – | – | – | – | – | – | –
Cc1ccccc1C(=O)N[C@H](C(=O)OCC(=O)NC1CC1)C(C)C | · | · | · | – | · | · | · | · | · | ·
CSc1nc(SCC(=O)O)c2c3c(sc2n1)COC(C)(C)C3 | 17 | – | – | – | – | – | – | 43 | – | 25
Cc1cccn2c(=O)c3cc(C(=O)NCc4ccco4)c(=N)n(C(C)C)c3nc12 | 13 | – | – | – | – | – | – | – | – | 27
Cc1cccn2c(=O)c3cc(C(=O)NCc4cccnc4)c(=N)n(C(C)C)c3nc12 | 20 | – | – | – | – | – | – | – | – | 31
Cc1c(C)c2c(OCC(=O)N[C@@H](CC(C)C)C(=O)O)cc3c(c2oc1=O)CCC(C)(C)O3 | – | · | – | – | – | – | · | · | · | ·
COc1ccccc1N(CC(=O)Nc1ccc2c(c1)OCCO2)S(=O)(=O)c1ccc(C)cc1 | – | – | – | – | – | – | · | · | · | ·
SMILES | VIM-2 inh | Fh CTSL1 inh | pCIP destab | T cell HTS | IMP-1 inh-1 | UBC9 SUMO inh | IMP-1 inh-2 | VIM-2 FRET ctr | TEM-1 inh | VIM-2 confirm 2
C=CCSc1nnc2nc3c(nn12)c1cc(C)ccc1n3CC=C | 15 | – | – | – | – | – | – | – | – | 19
Cc1ccc(-c2n[nH]c(=S)n2-c2ccccc2)cc1 | 13 | – | – | 81 | – | – | – | 35 | – | 23
O=C1C(=O)N(Cc2cccnc2)C(c2cccc(Br)c2)/C1=C(/O)c1ccc2c(c1)OCO2 (stereo not given) | – | – | – | – | – | – | · | · | · | ·
CN1CCN(C(=O)CNc2ccc(C(F)(F)F)cc2[N+](=O)[O-])CC1 | 24 | – | – | – | – | – | – | – | – | 38
O=C(O)c1ccccc1S(=O)(=O)CC(=O)N1CCCCC1 | – | – | – | – | – | – | · | · | · | ·
CCCCCNC(=O)C1CC(=O)OC12CCCCC2 (stereo not given) | – | – | – | – | – | – | · | · | · | ·
COc1ccc(S(=O)(=O)NCCCN2CCCC2=O)c(OC)c1 | – | – | – | – | – | – | · | · | · | ·
COc1cc(/C=N/N(CCO)C2=NS(=O)(=O)c3ccccc32)cc(OC)c1OC | 12 | – | – | – | – | – | – | – | – | 21
O=C(Nc1nnc(-c2ccc(F)cc2)s1)Nc1ccccc1F | – | – | – | – | – | – | · | · | · | ·
Cn1c2ccccc2c2nnc(SCC(=O)Nc3cccc(O)c3)nc21 | 20 | – | – | – | – | – | – | – | – | 27
COc1cc(-c2nc3ccc(N4CCN(C)CC4)cc3[nH]2)cc(OC)c1OC | 13 | – | – | – | – | ? | – | – | – | 26
Cc1cccc(C(=O)OC(C)C(=O)N2CCc3ccccc3C2)c1C (stereo not given) | · | · | · | – | · | · | · | · | · | ·
Cc1ccc(-c2n[nH]c(=S)n2Cc2ccccc2)cc1 | 12 | – | – | – | – | – | – | 29 | – | 16
Cc1ccn2cc(CCNS(=O)(=O)c3ccc([N+](=O)[O-])cc3)nc2c1 | – | – | – | – | – | – | · | · | · | ·
CCOC(=O)C1CCN(S(=O)(=O)c2ccc(CN3C(=O)c4cccnc4C3=O)cc2)CC1 | – | – | – | – | – | – | · | · | · | ·
CC1CCCCC1NC(=O)CCS(=O)(=O)c1ccc(Cl)cc1 (stereo not given) | · | · | · | – | · | · | · | · | · | ·
Cc1ccc(CN=c2c([N+](=O)[O-])nn(-c3ccc(Cl)cc3)n2O)cc1 | – | – | – | – | – | – | · | · | · | ·
CCn1c(SCC(=O)N2CCN(C)CC2)nc2c1c(=O)n(C)c(=O)n2C | 55 | – | – | – | – | – | – | – | – | 63
Cc1c(N2C(=O)/C(=C/c3cccc4ccccc34)SC2=S)c(=O)n(-c2ccccc2)n1C | 50 | – | · | – | – | · | – | – | – | 12
Cc1n[nH]c(C)c1N1C(=O)c2cccc3cc(Br)cc(c23)C1=O | 15 | – | – | – | – | – | – | – | – | 26
